Reference: ChEMBL document CHEMBL1156767, “Indol-3-ylcycloalkyl ketones: effects of N1 substituted indole side chain variations on CB(2) cannabinoid receptor activity” (J Med Chem, 2010)

Key:
Cannabinoid receptor 2 [1] = molecular target: T1, Cannabinoid receptor 2 (Homo sapiens, UniProt P34972); experiment: Displacement of [3H]CP-55940 from human recombinant CB2 receptor expressed in HEK293 cells; format: cell-based
Cannabinoid receptor 1 = Cannabinoid receptor 1 (Homo sapiens, UniProt P21554); experiment: Displacement of [3H]CP-55940 from human recombinant CB1 receptor expressed in CHO cells; format: cell-based; details: read-out: Ki
Homo sapiens = organism: Homo sapiens; experiment: Selectivity ratio of Ki for human recombinant CB1 receptor to Ki for human recombinant CB2 receptor
How it was run: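 Membranes were from HEK cells stably expressing human CB2 and CHO cells stably expressing human CB1. Competition was run against 0.5 nM [3H]CP-55,940 in 50 mM Tris-HCl pH 7.4, 2.5 mM EDTA, 5 mM MgCl2, 0.05% fatty-acid-free BSA, for 90 min at 30 °C, then filtered. Nonspecific binding was set with 10 μM unlabeled CP-55,940. Ki came from one-site fits. Mean ± SEM, ≥3 experiments in duplicate.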

Cannabinoid receptor 2 [2] = molecular target: T1, Cannabinoid receptor 2; experiment: Agonist activity at human recombinant CB2 receptor expressed in HEK293 cells coexpressing Galphaq/o5 assessed as calcium mobilization by FLIPR assay; format: functional, cell-based
How it was run: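 HEK cells stably coexpressing human CB2 and chimeric Gαq/o5 were seeded at 75 000 cells/well the day before and loaded with no-wash calcium dye. Mean ± SEM, ≥3 experiments in duplicate.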

Cannabinoid receptor 2 [3] = molecular target: T1, Cannabinoid receptor 2; experiment: Agonist activity at human recombinant CB2 receptor expressed in HEK293 cells coexpressing Galphaq/o5 assessed as calcium mobilization by FLIPR assay relative to CP-55940; format: functional, cell-based
How it was run: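 HEK cells stably coexpressing human CB2 and chimeric Gαq/o5 were seeded at 75 000 cells/well the day before and loaded with no-wash calcium dye. […] Mean ± SEM, ≥3 experiments in duplicate.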

T1 sequence (P34972 whole entry): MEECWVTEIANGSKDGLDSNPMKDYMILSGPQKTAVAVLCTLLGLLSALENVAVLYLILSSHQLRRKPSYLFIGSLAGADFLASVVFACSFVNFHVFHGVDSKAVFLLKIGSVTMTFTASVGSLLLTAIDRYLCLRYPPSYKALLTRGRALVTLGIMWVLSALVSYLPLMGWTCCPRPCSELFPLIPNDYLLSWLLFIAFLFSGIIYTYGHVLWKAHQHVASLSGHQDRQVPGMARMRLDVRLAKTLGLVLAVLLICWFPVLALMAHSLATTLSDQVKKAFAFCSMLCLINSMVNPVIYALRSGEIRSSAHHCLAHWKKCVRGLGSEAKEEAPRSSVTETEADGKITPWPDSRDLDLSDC
Chain of Cannabinoid receptor 1 (P21554 whole entry): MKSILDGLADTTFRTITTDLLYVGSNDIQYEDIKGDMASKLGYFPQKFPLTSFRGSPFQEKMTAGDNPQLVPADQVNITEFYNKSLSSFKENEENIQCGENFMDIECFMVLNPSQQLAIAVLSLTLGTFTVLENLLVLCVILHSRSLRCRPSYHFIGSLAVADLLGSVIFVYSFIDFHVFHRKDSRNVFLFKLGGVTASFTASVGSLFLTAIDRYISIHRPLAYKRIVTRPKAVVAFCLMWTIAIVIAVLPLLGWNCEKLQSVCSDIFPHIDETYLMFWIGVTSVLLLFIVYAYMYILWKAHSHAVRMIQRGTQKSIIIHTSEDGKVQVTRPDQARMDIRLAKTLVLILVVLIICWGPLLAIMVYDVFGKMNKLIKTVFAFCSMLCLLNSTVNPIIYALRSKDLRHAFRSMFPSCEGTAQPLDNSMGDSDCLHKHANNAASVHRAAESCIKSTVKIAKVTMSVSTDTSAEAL

Row | SMILES | pKi (Cannabinoid receptor 2 [1]; hek293) | Ki (Cannabinoid receptor 2 [1]; read-out: Ki) | Ki (Cannabinoid receptor 1) | Ratio Ki (Homo sapiens) | EC50 (Cannabinoid receptor 2 [2]) | Activity (Cannabinoid receptor 2 [3]) | Ki (Cannabinoid receptor 2 [1]; hek293, read-out: Ki) | Ki (Cannabinoid receptor 2 [1]; read-out: pKi (converted))
1 | CN1CCN(CCn2cc(C(=O)C3C(C)(C)C3(C)C)c3ccccc32)CC1 | < 6 | > 1000 nM | 2150 nM |  |  |  |  | 
2 | O=C(c1cn(CC2CCOCC2)c2ccccc12)C12CC3CC(CC(C3)O1)C2 |  | 5.9 nM | 538 nM | 91 | 8 nM | 97% |  | 
3 | CC1(C)C(C(=O)c2cn(C[C@@H]3CCCO3)c3ccccc23)C1(C)C |  | 3.3 nM | 220 nM | 67 | 14 nM | 117% |  | 
4 | CN1CCCCC1Cn1cc(C(=O)c2cc([N+](=O)[O-])ccc2I)c2ccccc21 (stereo unspecified) | 7.94 |  |  | 110 |  |  |  | 
5 | CC1(C)C(C(=O)c2cn(CCCO)c3ccccc23)C1(C)C |  | 2.1 nM | 2200 nM | 1050 | 27 nM | 140% |  | 
6 | CC1(C)C(C(=O)c2cn(Cc3ccncc3)c3ccccc23)C1(C)C |  | 3.7 nM | 48 nM | 13 | 30 nM | 99% |  | 
7 | CC1(C)C(C(=O)c2cn(CCCCCO)c3ccccc23)C1(C)C |  | 0.71 nM | 680 nM | 958 | 11 nM | 79% |  | 
8 | COCCCn1cc(C(=O)C2C(C)(C)C2(C)C)c2ccccc21 |  | 1.3 nM | 660 nM | 508 | 26 nM | 108% |  | 
9 | CC1(C)C(C(=O)c2cn(CCN3CCCC3)c3ccccc23)C1(C)C |  | 5.8 nM | > 10000 nM | > 1720 | 70 nM | 84% |  | 
10 | O=C(c1cn(CC2CCOCC2)c2ccccc12)[C@@H]1CC12CCCCC2 |  | 2.6 nM | 62 nM | 24 | 14 nM | 86% |  | 
11 | CC1(C(=O)c2cn(CCN3CCOCC3)c3ccccc23)CC1(Cl)Cl (stereo unspecified) | < 6 | > 1000 nM | > 10000 nM |  | 716 nM | 33% |  | 
12 | O=C(c1cn(CCN2CCOCC2)c2ccccc12)C1CCC1 |  |  | > 10000 nM |  | > 10000 nM |  | > 1000 nM | > 1000 nM
13 | CC1(C)C(C(=O)c2cn(CCC3CCNCC3)c3ccccc23)C1(C)C | < 6 | > 1000 nM | > 10000 nM |  |  |  |  | 
14 | CC1(C)C(C(=O)c2cn(CCN)c3ccccc23)C1(C)C | < 6 | > 1000 nM | > 10000 nM |  | > 10000 nM |  |  | 
15 | CC(C)[C@H]1CC[C@H](C(=O)c2cn(CCN3CCOCC3)c3ccccc23)CC1 |  | 190 nM | > 10000 nM | > 53 | > 10000 nM |  |  | 
16 | CC1(C)C(C(=O)c2cn(CCC(N)=O)c3ccccc23)C1(C)C |  | 220 nM | > 10000 nM |  | 294 nM | 107% |  | 
17 | CN1CCC(CCn2cc(C(=O)C3C(C)(C)C3(C)C)c3ccccc32)CC1 | < 6 | > 1000 nM | > 10000 nM |  |  |  |  | 
18 | CC1(C)C(C(=O)c2cn(C(=O)CC3CCOCC3)c3ccccc23)C1(C)C | < 6 | > 1000 nM | > 10000 nM |  |  |  |  | 
19 | CC1(C)C(C(=O)c2cn(CCCN3CCOCC3)c3ccccc23)C1(C)C | < 6 | > 1000 nM | > 10000 nM |  | 1520 nM | 56% |  | 
20 | O=C(c1cn(CCN2CCOCC2)c2ccccc12)C1CCCC1 |  |  | > 10000 nM |  | 819 nM | 35% | > 1000 nM | > 1000 nM
21 | CN1CCCC1CCn1cc(C(=O)C2C(C)(C)C2(C)C)c2ccccc21 (stereo unspecified) | < 6 | > 1000 nM | > 10000 nM |  |  |  |  | 
22 | CC1(C)C(C(=O)c2cn(CCN3CCNCC3)c3ccccc23)C1(C)C | < 6 | > 1000 nM | > 10000 nM |  | 2200 nM | 30% |  | 
23 | CC1(C)C(C(=O)c2cn(CCC(=O)O)c3ccccc23)C1(C)C | < 6 | > 1000 nM | > 10000 nM |  |  |  |  | 
